Reference: ChEMBL document CHEMBL4715906, “Antileishmanial macrolides from ant-associated Streptomyces sp. ISID311” (Bioorg Med Chem, 2021)
Calls of active or inactive are those of the source. The rule behind the calls is not given here.

Tests used:
[1] = Cytotoxicity against human THP1 cells assessed as growth inhibition after 120 hrs by Alamar blue dye based fluorometric analysis; type: cell-based; details: THP-1 cells
In short: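 PMA-differentiated THP-1 cells (2×10^4/well, PMA 20 ng/mL, 72 h, 37 °C, 5% CO2) were exposed to serial dilutions for 120 h with a doxorubicin control. Alamar Blue was added for 3 h, read at ex 536/em 588 nm, and inhibition taken relative to untreated wells. IC50 was from a variable-slope fit; mean ± SD of 3 biological replicates.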

Escovopsis [2] = assay: Antifungal activity against Escovopsis ICBG740 at 100 ug measured after 21 days by ISP-2 agar based assay; type: functional; details: dose 100.0 µg, time 21.0 day
In short: (§1)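 Agar plug challenge on ISP-2: the producing bacterium was grown alone at plate centre for 7 days, then each fungal strain was point-inoculated 3 cm from centre. 100 µg of compound or miconazole was applied directly at plate centre. Plates were monitored for 21 days at 28 °C, with two replicates per sample–fungus pair.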

Escovopsis [3] = assay: Antifungal activity against Escovopsis ICBG741 at 100 ug measured after 21 days by ISP-2 agar based assay; type: functional; details: dose 100.0 µg, time 21.0 day; in short: as §1
Pseudomonas aeruginosa = assay: Antibacterial activity against Pseudomonas aeruginosa Boston 41501 by agar-based assay; type: functional, organism-based
Leishmania donovani [4] = assay: Antileishmanial activity against Leishmania donovani MHOM/ET/67/HU3 axenic promastigotes assessed as parasite growth inhibition after 72 hrs by resorufin dye based fluorometric analysis; type: functional, organism-based; details: MHOM/ET/67/HU3, 72 h
In short: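 Axenic promastigotes, 1×10^5 per well in log phase, in M199 pH 7.4 with 10% heat-inactivated FCS at 28 °C. Ten 2-fold dilutions from 0.125 to 64 µM (10 mM DMSO stocks) were incubated for 72 h; miltefosine was the reference. Alamar Blue was added for 3 h, read at ex 536/em 588 nm, normalized to untreated wells, and IC50 obtained by variable-slope fit.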

Cunninghamella = assay: Antifungal activity against Cunninghamella ICBG752 at 100 ug measured after 21 days by ISP-2 agar based assay; type: functional, organism-based; details: dose 100.0 µg, time 21.0 day; in short: as §1
Bacillus subtilis = assay: Antibacterial activity against Bacillus subtilis NRS 231 by agar-based assay; type: functional, organism-based
Escherichia coli = assay: Antibacterial activity against Escherichia coli ATCC 25922 by agar-based assay; type: functional, organism-based
Staphylococcus aureus = assay: Antibacterial activity against methicillin-sensitive Staphylococcus aureus Wichita by agar-based assay; type: functional, organism-based
Escovopsis [5] = assay: Antifungal activity against Escovopsis ICBG711 at 100 ug measured after 21 days by ISP-2 agar based assay; type: functional; details: dose 100.0 µg, time 21.0 day; in short: as §1
[6] = Selectivity index, ratio of CC50 for human THP1 cells to IC50 for antileishmanial activity against Leishmania donovani MHOM/ET/67/HU3 amastigotes infected in human THP1 cells after 120 hrs; type: toxicity, cell-based; details: read-out: Ratio CC50/IC50
In short: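 Index computed as CC50 in PMA-differentiated THP-1 cells (120 h Alamar Blue read-out) divided by IC50 against intracellular amastigotes in THP-1 (120 h exposure, Giemsa count).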

Escovopsis [7] = assay: Antifungal activity against Escovopsis ICBG1251 at 100 ug measured after 21 days by ISP-2 agar based assay; type: functional; details: dose 100.0 µg, time 21.0 day; in short: as §1
Leishmania donovani [8] = assay: Antileishmanial activity against Leishmania donovani MHOM/ET/67/HU3 amastigotes infected in human THP1 cells assessed as parasite growth inhibition after 120 hrs by giemsa staining based inverted microscopic analysis; type: functional, organism-based; details: MHOM/ET/67/HU3, THP-1, 120 h
In short: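 THP-1 cells (2×10^4/well, RPMI-1640) were differentiated with PMA 20 ng/mL for 72 h at 37 °C, 5% CO2. They were infected with late-stage promastigotes (2×10^5/well) for 24 h, washed, then exposed to serial dilutions for 120 h with a miltefosine control. Cells were methanol-fixed and Giemsa-stained, and amastigotes per macrophage counted microscopically relative to untreated wells. IC50 was from a variable-slope fit.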

Trichoderma = assay: Antifungal activity against Trichoderma ICBG1100 at 100 ug measured after 21 days by ISP-2 agar based assay; type: functional, organism-based; details: dose 100.0 µg, time 21.0 day; in short: as §1

SMILES	CC50 at 120 h [1]	Activity (Escovopsis [2])	Activity (Escovopsis [3])	Activity (Pseudomonas aeruginosa)	IC50 (Leishmania donovani [4])	Activity (Cunninghamella)	Activity (Bacillus subtilis)	Activity (Escherichia coli)	Activity (Staphylococcus aureus)	Activity (Escovopsis [5])	selectivity ratio at 120 h [6]	Activity (Escovopsis [7])	IC50 (Leishmania donovani [8])	Activity (Trichoderma)
CC[C@H](O[C@H]1C[C@@](C)(O)[C@H](O[C@H]2CC[C@H](OC(=O)[C@H](C)[C@H](O)c3ccc4c(c3)C(=O)C=C(C)C4=O)[C@@H](C)O2)[C@H](C)O1)[C@H](C)[C@H](O)[C@@H](C)[C@H](O)[C@H](C)[C@H]1OC(=O)/C=C/[C@H](C)[C@H](O)C[C@H](O)CCC[C@@H](O)CC[C@@H](C)[C@H](O)C(=O)[C@@]2(O)C[C@@H](O)C[C@@H](C[C@@H](O)C[C@H](O)C[C@H](O)CCC[C@H](O)/C=C/[C@@H]1C)O2	11500 nM	Active	Active	inactive	118 nM	inactive	inactive	inactive	inactive	Active	4.94	Active	2320 nM	inactive
CCCCCCCCCCCCCCCCOP(=O)([O-])OCC[N+](C)(C)C [MILTEFOSINE]	60700 nM				4980 nM						11.4		5330 nM	
COc1cccc2c1C(=O)c1c(O)c3c(c(O)c1C2=O)C[C@@](O)(C(=O)CO)C[C@@H]3O[C@H]1C[C@H](N)[C@H](O)[C@H](C)O1 [DOXORUBICIN]	580 nM													
CC[C@H](O[C@H]1C[C@@](C)(O)[C@H](O[C@H]2CC[C@H](OC(=O)[C@H](C)[C@H](O)c3ccc4c(c3)C(=O)C=C(C)C4=O)[C@@H](C)O2)[C@H](C)O1)[C@H](C)[C@H](O)[C@@H](C)[C@H](O)[C@H](C)[C@H]1OC(=O)/C=C/[C@H](C)[C@H](O)C[C@H](O)CCC[C@@H](O)CC[C@@H](C)[C@H](O)C(=O)[C@@]2(O)C[C@@H](O)C[C@@H](C[C@@H](O)C[C@H](O)C[C@H](O)CCC[C@H](O)[C@@H]3O[C@H]3[C@@H]1C)O2	6400 nM	Active	Active	inactive	34 nM	inactive	inactive	inactive	inactive	Active	70.3	Active	91 nM	inactive
CC[C@H](O[C@H]1C[C@@](C)(O)[C@H](O[C@H]2CC[C@H](OC(=O)[C@H](C)[C@H](O)c3ccc4c(c3)C(=O)C=C(C)C4=O)[C@@H](C)O2)[C@H](C)O1)[C@H](C)[C@H](O)[C@@H](C)[C@H](O)[C@H](C)[C@H]1OC(=O)/C=C/[C@H](C)[C@H](O)C[C@H](O)CCC[C@@H](O)CC[C@@H](C)[C@H](O)C(=O)[C@]2(O)O[C@H](C[C@@H](O)C[C@H](O)C[C@H](O)CCC[C@H](O)[C@@H]3O[C@H]3[C@@H]1C)C[C@H](O)[C@H]2O	6070 nM	Active	Active	inactive	46 nM	inactive	inactive	inactive	inactive	Active	83.2	Active	73 nM	inactive
